According to ChEMBL document CHEMBL1141246, “Transformations of manool. tri- and tetracyclic norditerpenoids with in vitro activity against Plasmodium falciparum” (J Nat Prod, 2007):
≈ marks a conversion by molar mass, not a printed value.

Key:
Plasmodium falciparum = assay: Antiparasitic activity against Plasmodium falciparum 3D7 after 48 hrs; type: functional, organism-based; details: 3D7, 48 h
Procedure, shortened: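 P. falciparum 3D7 cultures diluted with fresh medium and erythrocytes to 2% parasitemia, 2% hematocrit. Serial compound dilutions added and plates held 48 h at 37 °C. Viability read as parasite lactate dehydrogenase activity, relative to solvent controls with 0.5% DMSO.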

[1] = Hemolytic activity in human erythrocytes at 100 ug/mL after 48 hrs relative to 0.2% saponin; type: ADME, cell-based, Erythrocyte; details: read-out: Activity
Procedure, shortened: (§1)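 Uninfected normal erythrocytes at 2% hematocrit incubated 48 h with compound dilutions in duplicate plates. Cells pelleted at 200g for 3 min, and hemoglobin in the supernatant read by absorbance at 405 nm. Percent hemolysis calculated against 0.2% saponin.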

[2] = Effect on erythrocyte shape in human erythrocytes assessed as stomatocytes at 100 ug/mL after 48 hrs; type: ADME, cell-based
Procedure, shortened: (§2)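 Fresh erythrocytes at 2% hematocrit incubated 48 h in parasite culture medium alone or with compound. Suspensions then wet-mounted under coverslips and examined at once by phase-contrast microscopy with a 100× oil objective; Giemsa-stained thin smears were also examined. Percent stomatocytes, echinocytes and knizocytes scored using shape definitions of Lim et al.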

[3] = Effect on erythrocyte shape in human erythrocytes assessed as stomatocytes at 50 ug/mL after 48 hrs; type: ADME, cell-based; procedure, shortened: as §2
[4] = Effect on erythrocyte shape in human erythrocytes assessed as echinocytes at 100 ug/mL after 48 hrs; type: ADME, cell-based; procedure, shortened: as §2
[5] = Effect on erythrocyte shape in human erythrocytes assessed as echinocytes at 50 ug/mL after 48 hrs; type: ADME, cell-based; procedure, shortened: as §2
[6] = Hemolytic activity in human erythrocytes at 200 ug/mL after 48 hrs relative to 0.2% saponin; type: ADME, cell-based, Erythrocyte; details: read-out: Activity; procedure, shortened: as §1
[7] = Effect on erythrocyte shape in human erythrocytes assessed as […] and stomatocytes at 100 ug/mL after 48 hrs; type: ADME, cell-based; procedure, shortened: as §2

| Compound | IC50 (Plasmodium falciparum) [µg/mL] | Activity [2] [%] | Activity [3] [%] | Activity [4] [%] | Activity [5] [%] | Activity [7] [%] | hemolysis at 48 h, 100 ug/mL [1] [%] | hemolysis at 48 h, 200 ug/mL [6] [%] |
| --- | --- | --- | --- | --- | --- | --- | --- | --- |
| C=C[C@@]1(C)CCC2=C(CC[C@H]3C(C)(C)[C@@H](O)CC[C@]23C)C1 | 7 (≈ 24.3 µM) | – | – | – | – | – | – | – |
| C=C[C@@]1(C)CCC2[C@@](O)(CC[C@H]3C(C)(C)[C@@H](O)CC[C@]23C)C1 (stereo partly specified) | 7 (≈ 22.8 µM) | – | – | – | – | – | – | – |
| C=C[C@]1(C)C=C2CC[C@H]3C(C)(CO)[C@@H](O)CC[C@]3(C)[C@H]2CC1 (stereo partly specified) | 7 (≈ 23 µM) | – | – | – | – | – | – | – |
| C=C[C@@]1(C)CCC2=C(C1)C(=O)C[C@H]1C(C)(CO)[C@@H](O)CC[C@]21C (stereo partly specified) | 7 (≈ 22 µM) | – | – | – | – | – | – | – |

More lines, main results first:

| IC50 (Plasmodium falciparum) [µg/mL] | Activity [2] [%] | Activity [3] [%] | Activity [4] [%] | Activity [5] [%] | Activity [7] [%] | Compound | hemolysis at 48 h, 100 ug/mL [1] [%] | hemolysis at 48 h, 200 ug/mL [6] [%] |
| --- | --- | --- | --- | --- | --- | --- | --- | --- |
| 5.7 (≈ 17 µM) | 8 | 2 | 0 | 2 | – | CCOC(=O)/C=C1\CC[C@H]2[C@@](O)(CC[C@H]3C(C)(C)CCC[C@@]32C)C1 | 3 | 17 |
| 3.9 (≈ 11.7 µM) | – | 11 | 0 | 0 | 17 | CCOC(=O)/C=C1/CC[C@H]2[C@@](O)(CC[C@H]3C(C)(C)CCC[C@@]32C)C1 | 9 | 34 |
| 10.6 (≈ 36.2 µM) | 64 | 5 | 0 | 1 | – | CC1(C)CCC[C@@]2(C)[C@H]1CC[C@@]1(O)C/C(=C\CO)CC[C@@H]12 | 2 | 102 |
| 19.6 (≈ 58.6 µM) | 0 | 1 | 9 | 2 | – | CCO[C@@]12CC[C@H]3[C@@](CC[C@H]4C(C)(C)CCC[C@@]43C)(C1)OC(=O)C2 | 0 | 0 |
| 10.7 (≈ 36.6 µM) | 1 | 1 | 2 | 3 | – | C=C[C@@]1(O)CC[C@H]2[C@@](O)(CC[C@H]3C(C)(C)CCC[C@@]32C)C1 | 0.6 | 0.2 |
| 13.3 (≈ 45.2 µM) | 3 | 1 | 2 | 3 | – | CC1(C)CCC[C@@]2(C)[C@H]1CC[C@@]1(O)CC(CCO)CC[C@@H]12 (stereo partly specified) | 0 | 5 |
